According to ChEMBL document CHEMBL4513216, “Probing the Open Global Health Chemical Diversity Library for Multistage-Active Starting Points for Next-Generation Antimalarials” (ACS Infect Dis, 2020):

Test: Toxicity liver stage against HepG2, at 10uM
Format: cell-based
Parameters: test concentration 10 uM, cell line HepG2-A16-CD81EGFP
Details: human, HepG2-A16-CD81EGFP cells; read-out: INHIBITION
In short: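 Uninfected HepG2-A16-CD81EGFP cells, 3 × 10^3 per well, 1536-well, plated on prespotted compound at 10 μM final, parasite-free screening media added to match infected plates; puromycin 10 μM positive, DMSO 0.5% negative; run in parallel with 48 h PbLuc assay at 37 °C, 5% CO2; viability by CellTiter-Glo luminescence, normalized to controls.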

| SMILES | cytotoxicity at 10 µM [%] |
| --- | --- |
| COc1ccc(NC(=O)C2CC(=O)n3cnnc3S2)cc1 (centres undefined) | 1.64 |
| CC(=O)N1CCC(N2CCOC[C@H]2c2nc(C(C)(C)C)c[nH]2)CC1 | 6.51 |
| CCOCc1nc(N2CCOCC2)sc1C(=O)NCCCc1ccco1 | -87.3 |
| Cc1ccn(CCC(=O)NC(C)Cc2ccco2)n1 (centres undefined) | -4.1 |
| COc1cc(NC(=O)c2nc3ccccc3n(C)c2=O)cc(OC)c1 | 7.67 |
| O=C1c2cccnc2OC(CN2CCOCC2)CN1CC1CC1 (centres undefined) | -6.17 |
| CC(C)C(=O)Nc1ccc2c(c1)ncn2CC(=O)NCCN(C)C | -9.1 |
| COc1ccc2nnc(CCC(=O)Nc3nc(C)c(C)s3)n2n1 | -3.18 |
| COc1cc(OC)cc(C(=O)NCc2nn(C)c3c2COCC3)c1 | 6.17 |
| CN1CCc2c(C#N)c(NCc3ccccc3)n3cnnc3c2C1 | 3.93 |
| Cn1nc(CNC(=O)c2nc3ccccc3s2)c2c1CCOC2 | -3.16 |
| CC(C)NC(=O)N1CCN(C(=O)N(C)C)CC2(CC(=O)N(C)C2)C1 (centres undefined) | -17.8 |
| CCCNC(=O)c1nn(CC)cc1Cl | 6.11 |
| CCn1cc(NC(=O)CN2C(=O)CC(C)(C)c3ccccc32)cn1 | -1.7 |
| CCn1nc(C)c2nnn(CC(=O)Nc3cccc(Cl)c3)c(=O)c21 | 4.47 |
| O=C(CC1CCCC1)N1CCC(c2noc(-c3ccccn3)n2)CC1 | 5.05 |
| CC(C)(C)C(=O)NCCc1cc2nc(-c3ccncc3)ccn2n1 | 6.66 |
| COc1ccc2c(c1)CC(C1CCOCC1)N(C(=O)c1cnccn1)C2 (centres undefined) | 5.21 |
| Cc1nc(CN2CCCC(c3nccs3)C2)cs1 (centres undefined) | 2.3 |
| CC(=O)N1CCCC(C(=O)c2cnn(-c3ccc(F)cc3)c2N)C1 (centres undefined) | 5.82 |
| O=C(Cn1cc(Cl)cn1)N1CCCC(c2cc3ccccc3cn2)C1 (centres undefined) | -27.3 |
| Cc1cccnc1CN1CC[C@@](C)(O)[C@H](Oc2ccccc2)C1 | -9.11 |
| CC1CCN(C(=O)c2cnc(CC3CCCN(C)C3)cn2)CC1 (centres undefined) | -11.7 |

| SMILES | cytotoxicity at 10 µM [%] |
| --- | --- |
| Cc1cc(-c2cnc(NCc3ccccn3)nc2C(C)C)on1 | -1.51 |
| COCC(=O)N1CCCC1c1cccc(Cc2ccccc2F)n1 (centres undefined) | -37.7 |
| O=C(NC1CC1)c1cc(C2CC2)nc2onc(C3CCNCC3)c12 | 7.16 |
| Cc1ccc(S(=O)(=O)Nc2ccc(C)c(C(=O)O)c2)s1 | -1.51 |
| O=C(c1cc[nH]n1)N1CCc2cc(Br)sc2C1 | 7.01 |
| Cc1ccnc2c1NC(=O)CN2C(=O)CCc1ccccc1 | -20.1 |
| CCCc1cc(C(=O)N2CCCN(c3cccnn3)CC2)[nH]n1 | -1.16 |
| CC(C)C(=O)Nc1cccc(CNC(=O)CSCc2ccccn2)c1 | 9.65 |
| COc1ccc(C2(C(=O)NC3CCc4nccn4C3)CCCC2)cc1 (centres undefined) | 4.48 |
| CCOc1ccccc1CN(C)C(C)c1nc(-c2cccnc2)no1 (centres undefined) | 7.84 |
| CC(=O)N1CCN(C(=O)NC(C)Cn2ccnc2)CC1 (centres undefined) | -1.05 |
| CCN(CC)C(CNC(=O)CCc1nc(C(C)C)no1)c1ccco1 (centres undefined) | 5.91 |
| CC(C)N1CCC(NC(=O)NCc2cccnc2)C1 (centres undefined) | 7.67 |
| CN(CCCOc1ccccc1)S(=O)(=O)c1cnn(C)c1 | -6.7 |
| NC(=O)NC(=O)C(c1ccccc1)N1CCN(Cc2ccccc2)CC1 (centres undefined) | -5.68 |
| COCCNC(=O)CCNc1cc(C)nc(-c2ccncc2)n1 | -1.26 |
| Cc1cc(CN2CCN(C(=O)C3(C#N)CCCCC3)CC2)on1 | 4.81 |
| CCC1CCC(N(Cc2cc(=O)n(C)c(=O)n2C)C2CC2)CC1 (centres undefined) | 22.6 |
| Cc1ccc(C(=O)N(CC2CCCO2)c2ccncc2)o1 (centres undefined) | -3.08 |
| CN(C)CCn1c(=O)oc2ccc(NC(=O)CSc3ccccc3)cc21 | -3.51 |
| COC(C)c1nc(CN2CCCNCC2)cs1 (centres undefined) | -3.78 |
| CCc1nc(CN2CCCC(N(C)Cc3cnc(C)cn3)C2)no1 (centres undefined) | -5.66 |
| N#Cc1ccc(CNc2cccc(C(=O)N3CCOCC3)c2)cc1 | -4.34 |

| SMILES | cytotoxicity at 10 µM [%] |
| --- | --- |
| CC(C)Cc1nc(CN2CCC(NC(=O)c3cccs3)CC2)no1 | -2.56 |
| CN(CCc1ccccn1)C1CCCN(Cc2noc(C3CC3)n2)C1 (centres undefined) | 11.6 |
| CCCOc1cc(C)ccc1NC(=O)N(C)C | -4.59 |
| Cc1cc(S(=O)(=O)NC(=O)CCc2cncc(F)c2)c(C)s1 | -1.99 |
| CC(=O)N(Cc1ccsc1)c1ccccc1 | -1.74 |
| COCCS(=O)(=O)NC(C)c1ccccc1Cl (centres undefined) | 5.53 |
| COc1c(CNCc2cccnc2OC2CCCC2)c(C)nn1C | -2.01 |
| Cc1cnn(CCNC(C)c2nnc(-c3cccc(Cl)c3)o2)c1 (centres undefined) | -1.41 |
| CN1CCC(N(C)c2ccccc2CNCc2ccco2)CC1 | -9.05 |
| COCCN(Cc1ccccn1)C(=O)c1ccc(=O)n(C)c1 | -16.8 |
| CSCc1cc(F)ccc1CNCc1ccncc1 | -7.53 |
| CC(=O)N(C)c1nc(Cn2nnnc2C(C)(C)C)cs1 | 6.56 |
| CC(C)(C)C(NCC(=O)N1CCNC(=O)C1)c1ccccc1 (centres undefined) | -10.7 |
| CCOCCN1CCN(CC(O)c2ccc(C(F)(F)F)cc2)CC1 (centres undefined) | -16.6 |
| CN(CCC(N)=O)Cc1cc(Br)cs1 | -0.711 |
| CNC(=O)c1c(C)cccc1NCc1nnc(C2CC2)o1 | 2.41 |
| CS(=O)(=O)c1nnc(NC(=O)CCc2ccc(Cl)s2)[nH]1 | 6.13 |
| CCN(C)c1ccc(CNS(=O)(=O)CC2CCCO2)cc1F (centres undefined) | 11.9 |
| COc1cccc(N2CCN(CCC(=O)NC3CCCC3)CC2)c1 | -5.93 |
| Cn1ccnc1CN1CCC2(CC1)CC(N1CCCC1)c1ccccc12 (centres undefined) | 7.24 |
| Cn1cc(-c2cnc(-c3ccnn3C)nc2)cc1C(=O)NC1CC1 | 3.77 |
| CCOCCn1c(=O)[nH]c2cc(C(=O)N(C)Cc3cnn(C)c3)ccc21 | 2.81 |
| COC(=O)c1cc(C)nc(N2CCN(Cc3ccn(C(C)C)c3)CC2)n1 | 9.77 |

| SMILES | cytotoxicity at 10 µM [%] |
| --- | --- |
| CC(C)c1nnc2sc(CC3CN(C(C)C)CCO3)nn12 (centres undefined) | -13.8 |
| CCc1n[nH]c(SCC(=O)N2CCc3[nH]nc(C4CCC4)c3C2)n1 | -12.1 |
| Cc1cc(Cn2cc(C(C)Cc3ccc4c(c3)OCO4)nn2)n[nH]1 (centres undefined) | 5.92 |
| CCn1ccnc1C1CCN(Cc2cccc(C)n2)CC1 | -7.93 |
| CCOC(=O)c1coc(N2CCN(Cc3cc(C)cc(C)c3)C(=O)C2)n1 | 4.24 |
| Cc1cc(C)n(CC(C)NC2CCN(Cc3cccc(O)c3)CC2)n1 (centres undefined) | -2.01 |
| COCc1ncc(CN2C[C@@H](C(=O)O)[C@H](C(C)C)C2)cn1 | -2.97 |
| CNC(=O)c1n[nH]c2c1C(c1cccc3[nH]ccc13)CC(=O)N2 (centres undefined) | 4.06 |
| CCOc1ccc2[nH]c(=O)c(CN3CCCCC3C)cc2c1 (centres undefined) | -0.895 |
| CCn1cc(CN2CCC(CNC(C)=O)CC2)cc1C#N | -6.21 |
| C[C@H](c1ccc(Cl)cc1)n1c(C2CC2)n[nH]c1=O | 9.33 |
| CCOCCC(=O)N(Cc1ccncc1)C(C)CC (centres undefined) | 9.99 |
| Cc1c(NCc2cccnc2)cccc1C(=O)N1CCC(N(C)C)C1 (centres undefined) | 14.1 |
| O=C(Nc1ccccc1OCc1ccccn1)NC1CCOCC1 | 6.78 |
| CC1(C)CN(CCC(=O)NCc2cccc(Cl)c2)CC[C@]1(C)O | -3.45 |
| COc1cccc(CN2CC3(CCNCC3)CCC2=O)c1OC | 6.39 |
| Cc1nc(NCc2scnc2-c2ccccc2)cc(C2CCNCC2)n1 | 1.69 |
| Cc1nc(C)n(CC(C)C(=O)N2CCCN(C3CCCC3)CC2)n1 (centres undefined) | -0.103 |
| CSCCC(O)C(=O)N(C)Cc1cnn(-c2ccc(F)cc2)c1 (centres undefined) | -5.36 |
| Cc1ccc(C)c(OC(C)C(=O)NCc2cccnc2)c1 (centres undefined) | 2.13 |
| CCc1nn(C)c(Cl)c1CN1CCN(c2nc(C(N)=O)cs2)CC1 | 8.81 |
| Cc1ccc(C)c(OC(C)C(=O)NCCNc2cccnc2)c1 (centres undefined) | 1.32 |
| CCc1cc(NCCCOC2CCCC2)ncn1 | -1.41 |

| SMILES | cytotoxicity at 10 µM [%] |
| --- | --- |
| CCNC(=O)[C@@H]1C[C@H](NC(=O)Cc2ccsc2)CN1Cc1ccc(C)o1 | -11.8 |
| CN(CCO)Cc1nnc(C2CCN(C3CCCCC3)CC2)n1C | 20.7 |
| CCn1ncc(Br)c1CN(C)S(=O)(=O)c1ccc(C)cc1 | 14.5 |
| NCc1cn(-c2ccccc2C(=O)NCc2ccccc2)cn1 | 3.32 |
| O=C1CCc2cc(NC(=O)C3CCCN3c3nccs3)ccc2N1 (centres undefined) | -10.8 |
| CNC(=O)c1ccc(C(=O)N2CCCCC2Cn2cc(C)cn2)cn1 (centres undefined) | -3.54 |
| CCc1nnc2n1CCN(C(=O)c1cc(Cl)c[nH]1)C2 | -6.1 |
| O=C(CCc1ccncc1)N1CCCC(n2cccn2)C1 (centres undefined) | -5.57 |
| CCOCC(O)CN1CCN(C(=O)c2ccc(C)nc2)CC1 (centres undefined) | 0.661 |
| O=C(CCNC(=O)C1CCCC1)NCc1cccnc1-n1cncn1 | -3.39 |
| O=C(NCCOc1ccc2c(c1)OCO2)C1CC(=O)N(CC2CC2)C1 (centres undefined) | -6.63 |
| CC(NC(=O)NCC1(c2ccccc2)CCC1)c1nncn1C (centres undefined) | -10.4 |
| NC(=O)C1CN(C(=O)Nc2ccccc2SC(F)(F)F)CCO1 (centres undefined) | -8.3 |
| O=C(Cn1cccnc1=O)NCCc1ccc2c(c1)OCCO2 | 4.96 |
| Cc1cnn(CC2CCCN2CC(=O)Nc2cc(C(C)(C)C)no2)c1 (centres undefined) | -7.76 |
| CCc1ccsc1C(=O)N1CCN(CC(O)CC)CC1 (centres undefined) | -4.25 |
| CCc1nccn1C1CCCN(C(=O)Cc2n[nH]c3ccccc23)C1 (centres undefined) | -0.337 |
| Cc1noc(C)c1CN(C)CC1CCCN1c1cccnn1 (centres undefined) | 0.746 |
| Cc1ccccc1-n1nc(C)c(CN(C)C(C)Cc2ccccn2)c1C (centres undefined) | 0.58 |
| COCC1CN(Cc2ccoc2)Cc2nn(C)cc21 (centres undefined) | -81.7 |
| Cc1csc(NC(=O)c2cnc(C3CCNCC3)cn2)n1 | -12.3 |
| c1coc(CN2C[C@@H]3CCCO[C@@H]3[C@H](N3CCCC3)C2)c1 | -2.02 |
